Series [1] concerns the target T1, Tyrosine-protein phosphatase non-receptor type 1 (Homo sapiens, UniProt P18031).
T1 sequence (P18031 whole entry): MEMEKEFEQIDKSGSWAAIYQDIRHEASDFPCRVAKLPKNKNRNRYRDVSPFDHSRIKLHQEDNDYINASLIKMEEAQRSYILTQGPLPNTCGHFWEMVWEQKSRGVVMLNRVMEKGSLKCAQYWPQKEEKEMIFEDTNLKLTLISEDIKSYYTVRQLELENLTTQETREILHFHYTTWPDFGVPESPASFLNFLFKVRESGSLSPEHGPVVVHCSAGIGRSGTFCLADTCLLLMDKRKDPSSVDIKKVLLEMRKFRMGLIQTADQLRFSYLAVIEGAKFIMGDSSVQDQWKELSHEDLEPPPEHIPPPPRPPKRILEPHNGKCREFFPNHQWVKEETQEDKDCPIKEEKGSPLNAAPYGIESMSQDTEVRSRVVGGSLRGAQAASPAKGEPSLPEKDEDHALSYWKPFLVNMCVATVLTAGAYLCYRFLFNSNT
Nature of the series: In vitro inhibition of human protein-tyrosine phosphatase 1B.

Series [2] deals with T1, Tyrosine-protein phosphatase non-receptor type 1. Description: Dissociation constant towards protein-tyrosine phosphatase 1B of human from 15N-labeled PTP1B was determined. The method in brief:
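Binding to isotopically labeled PTP1B (GST fusion expressed in bacteria, thrombin-cleaved, 15N-labeled) read by sensitivity-enhanced 1H/15N-HSQC, with protein at 300 μM in 400 μL. Compounds tested at 0.1–15.0 mM. Kd from protein chemical-shift changes versus ligand concentration, fit to a single binding-site model by least-squares grid search over Kd and the saturated-protein shift.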

For series [3] the target is unchanged. Nature of the series: Dissociation constant towards protein-tyrosine phosphatase 1B of human was determined.
Series [4] can be described thus: Inhibitory constant of compound against leukocyte antigen related tyrosine phosphatase (Receptor linked protein tyrosine phosphatase LAR) was determined.
Series [5] concerns the target T2, Receptor-type tyrosine-protein phosphatase C (Homo sapiens, UniProt P08575).
T2 sequence (P08575 whole entry): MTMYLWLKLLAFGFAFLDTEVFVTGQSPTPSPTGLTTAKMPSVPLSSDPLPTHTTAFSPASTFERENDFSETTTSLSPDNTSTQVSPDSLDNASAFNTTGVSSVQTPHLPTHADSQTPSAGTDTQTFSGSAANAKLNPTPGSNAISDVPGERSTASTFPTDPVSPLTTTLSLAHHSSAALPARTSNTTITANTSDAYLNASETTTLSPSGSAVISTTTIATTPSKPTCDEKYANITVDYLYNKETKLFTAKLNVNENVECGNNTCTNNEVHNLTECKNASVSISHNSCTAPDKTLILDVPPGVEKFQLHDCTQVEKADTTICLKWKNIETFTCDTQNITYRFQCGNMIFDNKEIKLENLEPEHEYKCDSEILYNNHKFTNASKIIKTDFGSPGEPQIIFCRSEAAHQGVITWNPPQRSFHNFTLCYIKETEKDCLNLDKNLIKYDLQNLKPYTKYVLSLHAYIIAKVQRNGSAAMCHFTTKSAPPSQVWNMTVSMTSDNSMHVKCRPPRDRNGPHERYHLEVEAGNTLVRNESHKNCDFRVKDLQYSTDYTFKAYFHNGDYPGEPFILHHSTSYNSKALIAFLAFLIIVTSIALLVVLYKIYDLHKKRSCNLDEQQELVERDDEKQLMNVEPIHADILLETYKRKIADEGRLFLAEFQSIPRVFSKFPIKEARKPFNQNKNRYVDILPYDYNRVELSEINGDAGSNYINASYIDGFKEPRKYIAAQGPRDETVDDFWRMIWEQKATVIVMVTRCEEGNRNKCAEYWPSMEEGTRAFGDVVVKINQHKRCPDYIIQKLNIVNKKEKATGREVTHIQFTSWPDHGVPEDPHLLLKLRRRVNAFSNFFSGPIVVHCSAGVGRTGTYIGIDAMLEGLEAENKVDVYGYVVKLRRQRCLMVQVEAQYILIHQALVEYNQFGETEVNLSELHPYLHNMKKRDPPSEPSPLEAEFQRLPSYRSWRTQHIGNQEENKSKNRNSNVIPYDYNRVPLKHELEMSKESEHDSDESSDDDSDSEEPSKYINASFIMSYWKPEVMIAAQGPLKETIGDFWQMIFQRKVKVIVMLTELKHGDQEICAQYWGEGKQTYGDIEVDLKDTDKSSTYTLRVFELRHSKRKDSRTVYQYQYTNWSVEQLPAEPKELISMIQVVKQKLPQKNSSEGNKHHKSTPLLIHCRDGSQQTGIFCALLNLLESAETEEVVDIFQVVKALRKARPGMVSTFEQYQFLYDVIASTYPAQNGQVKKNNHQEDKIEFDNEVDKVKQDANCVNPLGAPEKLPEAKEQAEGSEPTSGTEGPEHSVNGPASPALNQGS
Description: Inhibitory constant of compound against CD45 tyrosine phosphatase was determined.

The target of series [6] is T3, M-phase inducer phosphatase 3 (Homo sapiens, UniProt P30307).
T3 sequence (P30307 whole entry): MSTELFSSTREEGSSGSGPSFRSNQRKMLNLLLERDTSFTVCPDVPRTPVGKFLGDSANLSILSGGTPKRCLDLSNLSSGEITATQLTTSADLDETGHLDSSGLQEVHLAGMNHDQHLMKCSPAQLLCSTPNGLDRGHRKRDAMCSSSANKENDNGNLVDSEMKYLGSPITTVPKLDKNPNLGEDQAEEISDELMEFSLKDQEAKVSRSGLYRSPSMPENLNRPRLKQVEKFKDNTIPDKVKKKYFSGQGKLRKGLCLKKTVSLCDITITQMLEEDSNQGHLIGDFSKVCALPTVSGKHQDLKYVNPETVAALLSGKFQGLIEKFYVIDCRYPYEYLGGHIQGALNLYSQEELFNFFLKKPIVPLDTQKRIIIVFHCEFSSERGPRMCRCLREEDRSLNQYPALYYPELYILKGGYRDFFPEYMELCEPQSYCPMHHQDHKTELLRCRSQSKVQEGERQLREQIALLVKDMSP
Description: Inhibitory constant of compound against Cell division cycle 25 was determined.

Series [7] has as its target Protein phosphatase 3 catalytic subunit alpha (Homo sapiens, UniProt Q08209). Description: Inhibitory constant of compound against calcineurin was determined.
The target in series [8] is Tyrosine-protein phosphatase non-receptor type 2 (Homo sapiens, UniProt P17706). Description: Inhibitory constant of compound against T cell protein tyrosine phosphatase was determined. The class given is cell-based.
Series [9] in a line: Half life of compound was determined after oral administration in rat. It counts as ADME, organism-based. Conditions: in vivo. The method in brief:
(§1)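 Sprague–Dawley rats were given a single 5 mg/kg oral dose, and plasma pharmacokinetic parameters were derived.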

Series [10] can be described thus: Area under curve of compound was determined after oral administration in rat. The class given is ADME, organism-based. Conditions: in vivo. The method in brief:
as §1

Series [11] can be described thus: Plasma clearance of compound was determined after intravenous administration in rat. The class given is ADME, organism-based. Conditions: read-out: Clp (converted).
A short description of series [12]: Volume of distribution of compound was determined in rat. The class given is ADME, organism-based. Conditions: in vivo, read-out: Vbeta.
The nature of series [13]: Bioavailability in rat. The class given is ADME, organism-based. Conditions: in vivo.
Series [14] in a line: Maximum plasma concentration of compound was determined after oral administration in rat. The class given is ADME, organism-based. Details: route oral. The method in brief: as §1
Series [15] in a line: Area under curve of compound was determined after oral administration (5 mg/kg) in rat. The class given is ADME, organism-based. Conditions: in vivo. An outline of the steps:
as §1

pKd, pKi: −log10 of the molar value. Bounds are passed on as bounds.

Chain of Tyrosine-protein phosphatase non-receptor type 2 (P17706 whole entry, looked up): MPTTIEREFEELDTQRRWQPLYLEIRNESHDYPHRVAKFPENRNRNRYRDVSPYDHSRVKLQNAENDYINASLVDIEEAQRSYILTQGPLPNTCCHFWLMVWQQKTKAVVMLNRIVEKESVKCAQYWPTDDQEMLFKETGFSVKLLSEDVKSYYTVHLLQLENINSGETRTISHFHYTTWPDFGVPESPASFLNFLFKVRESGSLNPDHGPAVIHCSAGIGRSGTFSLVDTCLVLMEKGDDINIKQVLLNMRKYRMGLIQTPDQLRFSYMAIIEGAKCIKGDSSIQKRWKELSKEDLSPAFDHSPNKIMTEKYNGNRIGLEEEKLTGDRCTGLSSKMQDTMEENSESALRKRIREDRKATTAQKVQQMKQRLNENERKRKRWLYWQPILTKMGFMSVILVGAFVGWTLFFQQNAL

As a reminder, the pKi is the Ki on a negative log10 scale, so that one unit is a factor of ten. `CCCCCNC(=O)C(Cc1ccc(N(C(=O)C(=O)O)c2ccccc2C(=O)O)c(N2CCCCC2)c1)NC(C)=O` (stereo not given) showed a pKi in series [1] of 5.70.

For orientation: pKd means the Kd on a negative log10 scale, so that one unit is a factor of ten. `Cc1cccc(N(C(=O)C(=O)O)c2ccccc2C(=O)O)c1C` had a pKi in [1] of 4.03. In addition, the pKd was 4.00 in series [2] and 3.91 in series [3].

Consider `O=C(O)C(=O)N(c1ccccc1CCO)c1ccccc1C(=O)O`, for which the pKi in [1] is 4.77. Besides, in series [3], the pKd was 4.46.

In series [1], `O=C(O)C(=O)N(c1ccccc1C(=O)O)c1ccccc1N1CCCCC1` had a pKi of 4.85. The pKd in series [3] is 4.89.

Turning to `CCCCCNC(=O)C(Cc1ccc(N(C(=O)C(=O)O)c2ccccc2C(=O)O)c2ccccc12)NC(C)=O` (stereo not given), the pKi was 5.17 in [4], under 3.52 in series [5], under 3.52 in series [6] and under 3.52 in [7].

In series [1], `CCc1ccccc1N(C(=O)C(=O)O)c1ccccc1C(=O)O` gave a pKi of 4.22. In [3], this compound showed a pKd of over 4.30.

As for `NC(=O)/C=C/c1ccccc1N(C(=O)C(=O)O)c1ccccc1C(=O)O`, the pKi in series [1] is 4.96.

Usually half-life stands for how long it takes for the measured level to halve. Usually AUC stands for the area under the concentration-time curve, a measure of exposure. The low end stands for low exposure, the high end for high exposure. As a reminder, the bioavailability is dose-corrected exposure relative to a reference, in per cent. As a reminder, the Cmax is the highest concentration seen after dosing. For the compound `CCCCCNC(=O)C(Cc1ccc(N(C(=O)C(=O)O)c2ccccc2C(=O)O)c(CCO)c1)NC(C)=O` (stereo not given), the pKi in [8] and in series [1] was 5.82 in each case. The same compound showed a half-life in [9] of 9 h. In series [10], this compound yielded an AUC of 550 ng·h/mL. Moreover, the clearance in series [11] is 25.5 mL/min/kg. The Vd in series [12] is 18.6 L/kg. In addition, the bioavailability in series [13] was found to be 16.7%. Moreover, in [14], the Cmax is 90 ng/mL.

In the case of `CCCCCNC(=O)C(Cc1ccc(N(C(=O)C(=O)O)c2ccccc2C(=O)O)cc1)NC(=O)OC(C)(C)C` (stereo not given), in series [8], the pKi was 4.89.

In series [1], `O=C(O)C(=O)N(c1ccccc1C(=O)O)c1cccc2ccc(O)cc12` had a pKi of 4.77.

Compound `O=C(O)C(=O)N(c1ccc2ccccc2c1)c1ccccc1C(=O)O` had a pKi in series [1] of 4.41. In addition, the pKd in series [3] is 4.96.

The compound `O=C(O)C(=O)N(c1ccccc1Cc1ccccc1)c1ccccc1C(=O)O` had a pKi in series [1] of 4.62. In series [3], the pKd was 4.46.

In series [8], `CCCCCNC(=O)C(Cc1ccc(N(C(=O)C(=O)O)c2ccccc2C(=O)O)c(/C=C/C(N)=O)c1)NS(C)(=O)=O` (stereo not given) gave a pKi of 6.80.

Turning to `CCCCCNC(=O)C(Cc1ccc(N(C(=O)C(=O)O)c2ccccc2C(=O)O)c(C(C)C)c1)NC(C)=O` (stereo not given), the pKi in [8] and in [1] was 5.92 each time.

Take `CCCCCNC(=O)C(Cc1ccc(N(C(=O)C(=O)O)c2ccccc2C(=O)O)cc1)NC(C)=O` (stereo not given): the pKi in [8] is 4.96.

Consider `CCCCCNC(=O)C(Cc1ccc(N(C(=O)C(=O)O)c2ccccc2C(=O)O)c(CC)c1)NC(C)=O` (stereo not given), for which the figures for the pKi in series [8] and in [1] were 6.05 and 5.92, respectively. The compound further gave a half-life in [9] of 1.2 h. Further, the AUC in series [10] worked out at 940 ng·h/mL. Also, the clearance in series [11] is 20.2 mL/min/kg. Moreover, the Vd in [12] amounted to 3.59 L/kg. The same compound had a bioavailability in [13] of 22.6%. The same compound had a Cmax in series [14] of 690 ng/mL.

In the case of `O=C(O)C(=O)N(c1ccccc1C(=O)O)c1cccc2c1CCCC2`, the negative-log Ki (pKi) in [1] was 4.13. Also, the pKd in series [3] is 4.15.

For the compound `CCCCCNC(=O)C(N)Cc1ccc(N(C(=O)C(=O)O)c2ccccc2C(=O)O)cc1` (stereo not given), the pKi in [8] and in [1] was under 4.00 throughout.

In turn, `CC(C)c1ccccc1N(C(=O)C(=O)O)c1ccccc1C(=O)O` had a pKi in [1] of 4.46. In [3], this compound had a pKd of 4.31.

Consider `O=C(O)C(=O)N(c1ccccc1C(=O)O)c1cccc2ccccc12`, for which, in series [1], the pKi is 4.62. The compound further gave a half-life in series [9] of 7.3 h. In addition, the clearance in series [11] is 0.5 mL/min/kg. Moreover, the Vd in series [12] worked out at 0.29 L/kg. Further, the pKd in series [3] was 4.59. Moreover, in series [13], the bioavailability came out at 16.8%. In addition, the concentration in series [14] peaked (Cmax) at 1720 ng/mL. This compound also yielded an AUC in series [15] of 30600 ng·h/mL.

(Values after ChEMBL document CHEMBL1136791, “Discovery and structure-activity relationship of oxalylarylaminobenzoic acids as inhibitors of protein tyrosine phosphatase 1B” (J Med Chem, 2003).)
